Laboratory results from ChEMBL document CHEMBL4689842, “EUbOPEN Chemogenomics Library wave 1” (2021).
Several values for one entry are separate records, joined by “and”; a condition that tells them apart may be missing. Equal entries are not always repeated.

Tests used:
Format in all cases: toxicity, cell-based
Fibroblast [1] = test: Incucyte cell viability with human fibroblast; conditions: 10 µM, compound concentration 10 uM; also: filed as whole numbers so only -1 and 0 and 1 occur
U2OS [2] = test: Multiplex assay against U2OS; conditions: human, 1 µM, compound concentration 1 uM
Method in brief: (§1)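 Live cells were stained at seeding with Hoechst33342, BioTracker Green Microtubule Cytoskeleton Dye, MitoTracker Red and Annexin V Alexa Fluor 680. Following compound addition, they were imaged on a CQ1 microscope at 37°C and 5% CO2 and gated by CellPathfinder machine learning into Hoechst high-intensity objects or normal cells, with normal cells split into healthy, pyknosed or fragmented nuclei and pyknosed cells into mitotic or apoptotic. Tubulin, mitochondrial-mass and membrane-permeability phenotypes are per cents of healthy-nucleus cells.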

HEK-293T [3] = test: Incucyte cell viability with HEK293T; conditions: human, 10 µM, compound concentration 10 uM; also: filed as whole numbers so only -1 and 0 and 1 occur
HEK-293T [4] = test: Multiplex assay against HEK293T; conditions: human, 1 µM, compound concentration 1 uM; method in brief: as §1;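 as to Population Tubulin-Different-Phenotype (%): share of the cells with healthy nuclei that show this phenotype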
U2OS [5] = test: Incucyte cell viability with U2OS; conditions: human, 10 µM, compound concentration 10 uM; also: filed as whole numbers so only -1 and 0 and 1 occur
Fibroblast [6] = test: Multiplex assay against human fibroblast; conditions: 1 µM, compound concentration 1 uM; method in brief: as §1
[7] = 0 h, replicate number 2, timepoint 0 hours
[8] = 6 h, replicate number 1, timepoint 6 hours
[9] = 12 h, replicate number 1, timepoint 12 hours
[10] = 18 h, replicate number 1, timepoint 18 hours
[11] = 24 h, replicate number 1, timepoint 24 hours

C[C@H]1Oc2cc(cnc2N)-c2c(nn(C)c2C#N)CN(C)C(=O)c2ccc(F)cc21 [LORLATINIB]
Growth Rate (Fibroblast [1]; [7]): 0
Growth Rate (Fibroblast [1]; [8]): 0
Growth Rate (Fibroblast [1]; [9]): 0
Growth Rate (Fibroblast [1]; [10]): 0
Growth Rate (Fibroblast [1]; [11]): 0
Population Apoptotic (%) (U2OS [2]; 12 h, replicate 1): 53% and 37%
Population Healthy Nuclei (%) (U2OS [2]; 12 h, replicate 1): 88% and 89%
Population Hoechst High Intensity Objects (%) (U2OS [2]; 12 h, replicate 1): 2% and 3%
Population Membrane Permeable-Phenotype (%) (U2OS [2]; 12 h, replicate 1): 14%
Population Mitochondria Different-Phenotype (%) (U2OS [2]; 12 h, replicate 1): 20% and 32%
Population Mitotic Cells (%) (U2OS [2]; 12 h, replicate 1): 46% and 62%
Population Normal (%) (U2OS [2]; 12 h, replicate 1): 97% and 96%
Population Pyknosed Nuclei (%) (U2OS [2]; 12 h, replicate 1): 6% and 4%
Population Tubulin-Different-Phenotype (%) (U2OS [2]; 12 h, replicate 1): 15% and 22%
Total Cell Count (U2OS [2]; 12 h, replicate 1): 195 and 218
Population Apoptotic (%) (U2OS [2]; 12 h, replicate 2): 25% and 0%
Population Healthy Nuclei (%) (U2OS [2]; 12 h, replicate 2): 84% and 77%
Population Hoechst High Intensity Objects (%) (U2OS [2]; 12 h, replicate 2): 11% and 9%
Population Membrane Permeable-Phenotype (%) (U2OS [2]; 12 h, replicate 2): 15% and 8%
Population Mitochondria Different-Phenotype (%) (U2OS [2]; 12 h, replicate 2): 35% and 38%
Population Mitotic Cells (%) (U2OS [2]; 12 h, replicate 2): 75% and 100%
Population Normal (%) (U2OS [2]; 12 h, replicate 2): 88% and 90%
Population Pyknosed Nuclei (%) (U2OS [2]; 12 h, replicate 2): 10% and 2%
Population Tubulin-Different-Phenotype (%) (U2OS [2]; 12 h, replicate 2): 26% and 35%
Total Cell Count (U2OS [2]; 12 h, replicate 2): 129 and 122
Population Apoptotic (%) (U2OS [2]; 24 h, replicate 1): 57% and 38%
Population Fragmented Nuclei (%) (U2OS [2]; 24 h, replicate 1): 6% and 5%
Population Healthy Nuclei (%) (U2OS [2]; 24 h, replicate 1): 86% and 87%
Population Hoechst High Intensity Objects (%) (U2OS [2]; 24 h, replicate 1): 2%
Population Membrane Permeable-Phenotype (%) (U2OS [2]; 24 h, replicate 1): 11% and 7%
Population Mitochondria Different-Phenotype (%) (U2OS [2]; 24 h, replicate 1): 22% and 25%
Population Mitotic Cells (%) (U2OS [2]; 24 h, replicate 1): 42% and 61%
Population Normal (%) (U2OS [2]; 24 h, replicate 1): 97%
Population Pyknosed Nuclei (%) (U2OS [2]; 24 h, replicate 1): 6% and 7%
Population Tubulin-Different-Phenotype (%) (U2OS [2]; 24 h, replicate 1): 16% and 28%
Total Cell Count (U2OS [2]; 24 h, replicate 1): 254 and 277
Population Apoptotic (%) (U2OS [2]; 24 h, replicate 2): 55% and 21%
Population Fragmented Nuclei (%) (U2OS [2]; 24 h, replicate 2): 9% and 18%
Population Healthy Nuclei (%) (U2OS [2]; 24 h, replicate 2): 81% and 70%
Population Hoechst High Intensity Objects (%) (U2OS [2]; 24 h, replicate 2): 9% and 6%
Population Membrane Permeable-Phenotype (%) (U2OS [2]; 24 h, replicate 2): 14% and 8%
Population Mitochondria Different-Phenotype (%) (U2OS [2]; 24 h, replicate 2): 33% and 41%
Population Mitotic Cells (%) (U2OS [2]; 24 h, replicate 2): 44% and 78%
Population Normal (%) (U2OS [2]; 24 h, replicate 2): 90% and 93%
Population Pyknosed Nuclei (%) (U2OS [2]; 24 h, replicate 2): 8% and 10%
Population Tubulin-Different-Phenotype (%) (U2OS [2]; 24 h, replicate 2): 31%
Total Cell Count (U2OS [2]; 24 h, replicate 2): 140 and 145
Growth Rate (HEK-293T [3]; 0 h, replicate number 1, timepoint 0 hours): 0
Growth Rate (HEK-293T [3]; [8]): 0
Growth Rate (HEK-293T [3]; [9]): 0
Growth Rate (HEK-293T [3]; [10]): 0
Growth Rate (HEK-293T [3]; [11]): 0
Population Apoptotic (%) (HEK-293T [4]; 12 h, replicate 1): 21% and 18%
Population Fragmented Nuclei (%) (HEK-293T [4]; 12 h, replicate 1): 16% and 9%
Population Healthy Nuclei (%) (HEK-293T [4]; 12 h, replicate 1): 66% and 76%
Population Hoechst High Intensity Objects (%) (HEK-293T [4]; 12 h, replicate 1): 11% and 7%
Population Membrane Permeable-Phenotype (%) (HEK-293T [4]; 12 h, replicate 1): 7% and 4%
Population Mitochondria Different-Phenotype (%) (HEK-293T [4]; 12 h, replicate 1): 3% and 5%
Population Mitotic Cells (%) (HEK-293T [4]; 12 h, replicate 1): 78% and 81%
Population Normal (%) (HEK-293T [4]; 12 h, replicate 1): 88% and 92%
Population Pyknosed Nuclei (%) (HEK-293T [4]; 12 h, replicate 1): 17% and 14%
Population Tubulin-Different-Phenotype (%) (HEK-293T [4]; 12 h, replicate 1): 2% and 3%
Total Cell Count (HEK-293T [4]; 12 h, replicate 1): 529 and 617
Population Apoptotic (%) (HEK-293T [4]; 12 h, replicate 2): 5% and 14%
Population Fragmented Nuclei (%) (HEK-293T [4]; 12 h, replicate 2): 6% and 7%
Population Healthy Nuclei (%) (HEK-293T [4]; 12 h, replicate 2): 87%
Population Hoechst High Intensity Objects (%) (HEK-293T [4]; 12 h, replicate 2): 2%
Population Membrane Permeable-Phenotype (%) (HEK-293T [4]; 12 h, replicate 2): 3% and 1%
Population Mitochondria Different-Phenotype (%) (HEK-293T [4]; 12 h, replicate 2): 7% and 6%
Population Mitotic Cells (%) (HEK-293T [4]; 12 h, replicate 2): 94% and 85%
Population Normal (%) (HEK-293T [4]; 12 h, replicate 2): 97%
Population Pyknosed Nuclei (%) (HEK-293T [4]; 12 h, replicate 2): 6% and 5%
Population Tubulin-Different-Phenotype (%) (HEK-293T [4]; 12 h, replicate 2): 9%
Total Cell Count (HEK-293T [4]; 12 h, replicate 2): 1515 and 1456
Population Apoptotic (%) (HEK-293T [4]; 24 h, replicate 1): 18% and 15%
Population Fragmented Nuclei (%) (HEK-293T [4]; 24 h, replicate 1): 12% and 7%
Population Healthy Nuclei (%) (HEK-293T [4]; 24 h, replicate 1): 75% and 82%
Population Hoechst High Intensity Objects (%) (HEK-293T [4]; 24 h, replicate 1): 3% and 4%
Population Membrane Permeable-Phenotype (%) (HEK-293T [4]; 24 h, replicate 1): 10% and 9%
Population Mitochondria Different-Phenotype (%) (HEK-293T [4]; 24 h, replicate 1): 2% and 5%
Population Mitotic Cells (%) (HEK-293T [4]; 24 h, replicate 1): 81% and 84%
Population Normal (%) (HEK-293T [4]; 24 h, replicate 1): 96% and 95%
Population Pyknosed Nuclei (%) (HEK-293T [4]; 24 h, replicate 1): 12% and 9%
Population Tubulin-Different-Phenotype (%) (HEK-293T [4]; 24 h, replicate 1): 5% and 4%
Total Cell Count (HEK-293T [4]; 24 h, replicate 1): 614 and 730
Population Apoptotic (%) (HEK-293T [4]; 24 h, replicate 2): 3% and 7%
Population Fragmented Nuclei (%) (HEK-293T [4]; 24 h, replicate 2): 14% and 18%
Population Healthy Nuclei (%) (HEK-293T [4]; 24 h, replicate 2): 80% and 78%
Population Membrane Permeable-Phenotype (%) (HEK-293T [4]; 24 h, replicate 2): 8% and 3%
Population Mitochondria Different-Phenotype (%) (HEK-293T [4]; 24 h, replicate 2): 1%
Population Mitotic Cells (%) (HEK-293T [4]; 24 h, replicate 2): 96% and 92%
Population Pyknosed Nuclei (%) (HEK-293T [4]; 24 h, replicate 2): 4% and 3%
Population Tubulin-Different-Phenotype (%) (HEK-293T [4]; 24 h, replicate 2): 9% and 3%
Total Cell Count (HEK-293T [4]; 24 h, replicate 2): 2424 and 2417
Growth Rate (U2OS [5]; [7]): 1
Growth Rate (U2OS [5]; [8]): 1
Growth Rate (U2OS [5]; [9]): 1
Growth Rate (U2OS [5]; [10]): 1
Growth Rate (U2OS [5]; [11]): 1
Population Apoptotic (%) (Fibroblast [6]; 12 h, replicate 1): 60% and 68%
Population Fragmented Nuclei (%) (Fibroblast [6]; 12 h, replicate 1): 26% and 17%
Population Healthy Nuclei (%) (Fibroblast [6]; 12 h, replicate 1): 55% and 68%
Population Hoechst High Intensity Objects (%) (Fibroblast [6]; 12 h, replicate 1): 19% and 8%
Population Membrane Permeable-Phenotype (%) (Fibroblast [6]; 12 h, replicate 1): 20% and 11%
Population Mitochondria Different-Phenotype (%) (Fibroblast [6]; 12 h, replicate 1): 7% and 4%
Population Mitotic Cells (%) (Fibroblast [6]; 12 h, replicate 1): 40% and 31%
Population Normal (%) (Fibroblast [6]; 12 h, replicate 1): 80% and 91%
Population Pyknosed Nuclei (%) (Fibroblast [6]; 12 h, replicate 1): 17% and 14%
Total Cell Count (Fibroblast [6]; 12 h, replicate 1): 210 and 172
Population Apoptotic (%) (Fibroblast [6]; 12 h, replicate 2): 42% and 64%
Population Fragmented Nuclei (%) (Fibroblast [6]; 12 h, replicate 2): 63% and 54%
Population Healthy Nuclei (%) (Fibroblast [6]; 12 h, replicate 2): 25% and 15%
Population Hoechst High Intensity Objects (%) (Fibroblast [6]; 12 h, replicate 2): 34% and 31%
Population Membrane Permeable-Phenotype (%) (Fibroblast [6]; 12 h, replicate 2): 33% and 28%
Population Mitotic Cells (%) (Fibroblast [6]; 12 h, replicate 2): 57% and 35%
Population Normal (%) (Fibroblast [6]; 12 h, replicate 2): 65% and 68%
Population Pyknosed Nuclei (%) (Fibroblast [6]; 12 h, replicate 2): 11% and 30%
Population Tubulin-Different-Phenotype (%) (Fibroblast [6]; 12 h, replicate 2): 40% and 57%
Total Cell Count (Fibroblast [6]; 12 h, replicate 2): 91 and 67
Population Apoptotic (%) (Fibroblast [6]; 24 h, replicate 1): 55% and 64%
Population Fragmented Nuclei (%) (Fibroblast [6]; 24 h, replicate 1): 22% and 24%
Population Healthy Nuclei (%) (Fibroblast [6]; 24 h, replicate 1): 56% and 66%
Population Hoechst High Intensity Objects (%) (Fibroblast [6]; 24 h, replicate 1): 14% and 12%
Population Membrane Permeable-Phenotype (%) (Fibroblast [6]; 24 h, replicate 1): 15% and 6%
Population Mitotic Cells (%) (Fibroblast [6]; 24 h, replicate 1): 44% and 35%
Population Normal (%) (Fibroblast [6]; 24 h, replicate 1): 85% and 87%
Population Pyknosed Nuclei (%) (Fibroblast [6]; 24 h, replicate 1): 21%
Total Cell Count (Fibroblast [6]; 24 h, replicate 1): 201 and 190
Population Apoptotic (%) (Fibroblast [6]; 24 h, replicate 2): 57% and 40%
Population Fragmented Nuclei (%) (Fibroblast [6]; 24 h, replicate 2): 55% and 65%
Population Hoechst High Intensity Objects (%) (Fibroblast [6]; 24 h, replicate 2): 36% and 33%
Population Membrane Permeable-Phenotype (%) (Fibroblast [6]; 24 h, replicate 2): 33% and 20%
Population Mitochondria Different-Phenotype (%) (Fibroblast [6]; 24 h, replicate 2): 0% and 13%
Population Mitotic Cells (%) (Fibroblast [6]; 24 h, replicate 2): 42% and 60%
Population Normal (%) (Fibroblast [6]; 24 h, replicate 2): 63% and 66%
Population Tubulin-Different-Phenotype (%) (Fibroblast [6]; 24 h, replicate 2): 33% and 26%
Total Cell Count (Fibroblast [6]; 24 h, replicate 2): 60 and 87
